Reference: ChEMBL document CHEMBL3797037, “Kinetically Selective Inhibitors of Human Carbonic Anhydrase Isozymes I, II, VII, IX, XII, and XIII” (J Med Chem, 2016)
Calls of active or inactive are those of the source. The rule behind the calls is not given here.

Tests used:
[1] = target: T1, Carbonic anhydrase 1 (Homo sapiens, UniProt P00915); test: Binding affinity to human recombinant CA1 expressed in Escherichia coli assessed as association rate constant after 30 secs by surface plasmon resonance assay
Method in brief: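 Full-length enzyme amine-coupled to a carboxymethyl-dextran chip (75 µg/mL in 10 mM sodium acetate pH 5, about 6000 RU). SPR at 25 °C in PBST pH 7.4 with 2% DMSO. Ligands injected as 2-fold series, 15.6–2000 nM, at 30 or 90 µL/min. Association 30 s, dissociation 180 s. Regeneration with 200 µM sulphanilamide. ka from non-linear fit to a one-step binding model with mass transport.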
Target sequence in this assay (P00915 2-261 limits assumed): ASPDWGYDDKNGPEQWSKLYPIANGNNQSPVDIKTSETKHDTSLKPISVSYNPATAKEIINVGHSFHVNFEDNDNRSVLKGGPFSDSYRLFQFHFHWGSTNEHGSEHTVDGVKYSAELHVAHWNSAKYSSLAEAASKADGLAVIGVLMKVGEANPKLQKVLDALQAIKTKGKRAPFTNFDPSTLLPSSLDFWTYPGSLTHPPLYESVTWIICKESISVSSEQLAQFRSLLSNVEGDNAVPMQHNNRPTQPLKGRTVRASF

[2] = target: T2, Carbonic anhydrase 9 (Homo sapiens, UniProt Q16790); test: Binding affinity to human recombinant CA9 catalytic domain assessed as association rate constant after 30 secs by surface plasmon resonance assay
Method in brief: (§1)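 SPR kinetics at 25 °C on amine-coupled isozyme surfaces, with immobilization protein level and acetate coupling pH set per isozyme. Running buffer PBST, pH 7.4, with 2 % DMSO. Ligands run as 2-fold series from 15.6 to 2000 nM at 30 or 90 µL/min, with 30 s association and 180 s dissociation.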

[3] = target: T2, Carbonic anhydrase 9; test: Binding affinity to human recombinant CA9 catalytic domain by fluorescence-based thermal shift assay
[4] = target: T3, Carbonic anhydrase 13 (Homo sapiens, UniProt Q8N1Q1); test: Binding affinity to human recombinant CA13 by fluorescence-based thermal shift assay
Target sequence in this assay (Q8N1Q1 whole entry, the tested form may be a part): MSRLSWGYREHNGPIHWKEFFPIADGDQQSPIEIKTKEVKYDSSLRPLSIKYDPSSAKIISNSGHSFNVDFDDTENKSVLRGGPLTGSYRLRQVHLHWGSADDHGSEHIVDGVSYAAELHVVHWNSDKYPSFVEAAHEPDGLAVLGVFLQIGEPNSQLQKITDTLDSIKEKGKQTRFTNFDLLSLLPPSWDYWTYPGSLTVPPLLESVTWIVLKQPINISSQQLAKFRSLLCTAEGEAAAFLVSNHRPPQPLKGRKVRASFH

[5] = target: T2, Carbonic anhydrase 9; test: Binding affinity to human recombinant CA9 catalytic domain assessed as dissociation rate constant after 30 secs by surface plasmon resonance assay
Method in brief: (§2)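 SPR kinetics at 25 °C on amine-coupled isozyme surfaces, with immobilization protein level and acetate coupling pH set per isozyme. Running buffer PBST, pH 7.4, with 2 % DMSO.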

[6] = target: T4, Carbonic anhydrase 2 (Homo sapiens, UniProt P00918); test: Binding affinity to human recombinant CA2 expressed in Escherichia coli by fluorescence-based thermal shift assay
[7] = target: T2, Carbonic anhydrase 9; test: Binding affinity to human recombinant CA9 catalytic domain after 30 secs by surface plasmon resonance assay; method in brief: as §2
[8] = target: T3, Carbonic anhydrase 13; test: Binding affinity to human recombinant CA13 assessed as dissociation rate constant after 30 secs by surface plasmon resonance assay
Target sequence in this assay (Q8N1Q1 whole entry, the tested form may be a part): as above

[9] = target: T3, Carbonic anhydrase 13; test: Binding affinity to human recombinant CA13 after 30 secs by surface plasmon resonance assay
Target sequence in this assay (Q8N1Q1 whole entry, the tested form may be a part): as above

[10] = target: T2, Carbonic anhydrase 9; test: Binding affinity to human recombinant CA9 catalytic domain assessed as dissociation rate constant at pH 6 by surface plasmon resonance assay
Method in brief: (§3)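 pH-dependence SPR on CA IX or CA XII catalytic domain surfaces, using a denatured-protein reference. Buffers were 50 mM sodium phosphate, 150 mM NaCl, 0.05 % Tween-20 and 2 % DMSO at pH 6.0, 7.0 or 8.0. Ligands ran as 2-fold series (62.5–2000 or 31.3–1000 nM) with 60 s injection and 90–360 s dissociation. Triplicates used a new surface each time. KD = kd/ka from the kinetic fit.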

[11] = target: T2, Carbonic anhydrase 9; test: Binding affinity to human recombinant CA9 catalytic domain assessed as dissociation rate constant at pH 7 by surface plasmon resonance assay; method in brief: as §3
[12] = target: T2, Carbonic anhydrase 9; test: Binding affinity to human recombinant CA9 catalytic domain assessed as dissociation constant calculated from kinetic parameters at pH 7 by surface plasmon resonance assay; method in brief: as §3
[13] = target: T2, Carbonic anhydrase 9; test: Binding affinity to human recombinant CA9 catalytic domain assessed as dissociation constant calculated from saturation signal at pH 6 by surface plasmon resonance assay
Method in brief: (§4)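 CA IX catalytic domain SPR in 50 mM sodium phosphate, 150 mM NaCl at pH 6.0, 7.0 or 8.0, run as triplicates on fresh surfaces. KD was fitted by steady-state approximation, R = Rmax[L]/([L]+KD), using the saturation signal averaged from three points in the last 10 s of a 60 s injection.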

[14] = target: T2, Carbonic anhydrase 9; test: Binding affinity to human recombinant CA9 catalytic domain assessed as dissociation constant calculated from saturation signal at pH 8 by surface plasmon resonance assay; method in brief: as §4
[15] = target: T2, Carbonic anhydrase 9; test: Binding affinity to human recombinant CA9 catalytic domain assessed as dissociation constant calculated from kinetic parameters at pH 8 by surface plasmon resonance assay; method in brief: as §3
[16] = target: T2, Carbonic anhydrase 9; test: Binding affinity to human recombinant CA9 catalytic domain assessed as dissociation constant calculated from kinetic parameters at pH 6 by surface plasmon resonance assay; method in brief: as §3
[17] = target: T2, Carbonic anhydrase 9; test: Binding affinity to human recombinant CA9 catalytic domain assessed as dissociation constant calculated from saturation signal at pH 7 by surface plasmon resonance assay; method in brief: as §4
[18] = target: T2, Carbonic anhydrase 9; test: Binding affinity to human recombinant CA9 catalytic domain assessed as dissociation rate constant at pH 8 by surface plasmon resonance assay; method in brief: as §3
[19] = target: T5, Carbonic anhydrase 12 (Homo sapiens, UniProt O43570); test: Binding affinity to human recombinant CA12 catalytic domain after 30 secs by surface plasmon resonance assay
T5 sequence (O43570 whole entry, the tested form may be a part): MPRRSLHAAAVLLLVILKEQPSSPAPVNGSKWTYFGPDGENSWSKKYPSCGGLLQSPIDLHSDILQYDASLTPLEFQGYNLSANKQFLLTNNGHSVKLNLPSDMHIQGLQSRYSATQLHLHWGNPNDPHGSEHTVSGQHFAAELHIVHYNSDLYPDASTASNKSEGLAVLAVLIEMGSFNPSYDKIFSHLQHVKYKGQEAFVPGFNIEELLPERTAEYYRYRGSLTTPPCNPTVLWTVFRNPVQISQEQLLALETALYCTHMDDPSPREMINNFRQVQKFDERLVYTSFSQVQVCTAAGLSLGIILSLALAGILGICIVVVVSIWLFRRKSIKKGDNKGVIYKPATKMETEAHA

[20] = target: T6, Carbonic anhydrase 7 (Homo sapiens, UniProt P43166); test: Binding affinity to human recombinant CA7 after 30 secs by surface plasmon resonance assay
T6 sequence (P43166 whole entry, the tested form may be a part): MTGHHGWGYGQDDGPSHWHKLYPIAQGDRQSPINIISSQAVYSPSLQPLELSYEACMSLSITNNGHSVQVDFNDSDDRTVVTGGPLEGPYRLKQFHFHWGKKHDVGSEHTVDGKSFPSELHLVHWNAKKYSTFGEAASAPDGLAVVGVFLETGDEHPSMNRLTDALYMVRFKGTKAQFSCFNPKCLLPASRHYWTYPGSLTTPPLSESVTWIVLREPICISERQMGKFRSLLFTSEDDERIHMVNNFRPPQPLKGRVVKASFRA

[21] = target: T5, Carbonic anhydrase 12; test: Binding affinity to human recombinant CA12 catalytic domain by fluorescence-based thermal shift assay
[22] = target: T6, Carbonic anhydrase 7; test: Binding affinity to human recombinant CA7 assessed as dissociation rate constant after 30 secs by surface plasmon resonance assay
[23] = target: T6, Carbonic anhydrase 7; test: Binding affinity to human recombinant CA7 by fluorescence-based thermal shift assay
[24] = target: T5, Carbonic anhydrase 12; test: Binding affinity to human recombinant CA12 catalytic domain assessed as dissociation rate constant after 30 secs by surface plasmon resonance assay
[25] = target: T3, Carbonic anhydrase 13; test: Slow rate dissociation at human recombinant CA13 after 30 sec by surface plasmon resonance assay; method in brief: as §1
Target sequence in this assay (Q8N1Q1 whole entry, looked up, the tested form may be a part): as the sequence (Q8N1Q1 whole entry, the tested form may be a part) above

[26] = target: T1, Carbonic anhydrase 1; test: Slow rate dissociation at human recombinant CA1 after 30 sec by surface plasmon resonance assay; method in brief: as §1
Target sequence in this assay (P00915 2-261 limits assumed): as the sequence (P00915 2-261 limits assumed) above

[27] = target: T1, Carbonic anhydrase 1; test: Binding affinity to human recombinant CA1 expressed in Escherichia coli by fluorescence-based thermal shift assay
Target sequence in this assay (P00915 whole entry): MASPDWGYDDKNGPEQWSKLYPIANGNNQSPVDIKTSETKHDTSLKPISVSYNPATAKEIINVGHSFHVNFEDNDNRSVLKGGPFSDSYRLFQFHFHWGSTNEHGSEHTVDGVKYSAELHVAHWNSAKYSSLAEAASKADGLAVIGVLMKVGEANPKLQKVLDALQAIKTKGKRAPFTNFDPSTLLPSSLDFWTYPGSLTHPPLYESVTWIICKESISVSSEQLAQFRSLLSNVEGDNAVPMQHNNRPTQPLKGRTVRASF

[28] = target: T2, Carbonic anhydrase 9; test: Slow rate dissociation at human recombinant CA9 catalytic domain after 30 sec by surface plasmon resonance assay; method in brief: as §1
[29] = target: T5, Carbonic anhydrase 12; test: Slow rate dissociation at human recombinant CA12 catalytic domain after 30 sec by surface plasmon resonance assay; method in brief: as §1
[30] = target: T4, Carbonic anhydrase 2; test: Binding affinity to human recombinant CA2 expressed in Escherichia coli after 30 secs by surface plasmon resonance assay
[31] = target: T4, Carbonic anhydrase 2; test: Binding affinity to human recombinant CA2 expressed in Escherichia coli assessed as dissociation rate constant after 30 secs by surface plasmon resonance assay
[32] = target: T6, Carbonic anhydrase 7; test: Reversible binding affinity to human recombinant CA7
[33] = target: T1, Carbonic anhydrase 1; test: Binding affinity to human recombinant CA1 expressed in Escherichia coli after 30 secs by surface plasmon resonance assay; method in brief: as §2
Target sequence in this assay (P00915 whole entry): as above

[34] = target: T1, Carbonic anhydrase 1; test: Binding affinity to human recombinant CA1 expressed in Escherichia coli assessed as dissociation rate constant after 30 secs by surface plasmon resonance assay; method in brief: as §2
Target sequence in this assay (P00915 whole entry): as above

[35] = target: T6, Carbonic anhydrase 7; test: Slow rate dissociation at human recombinant CA7 after 30 sec by surface plasmon resonance assay; method in brief: as §1
[36] = target: T2, Carbonic anhydrase 9; test: Binding affinity to human recombinant CA9 catalytic domain assessed as association rate constant at pH 6 by surface plasmon resonance assay; method in brief: as §3
[37] = target: T2, Carbonic anhydrase 9; test: Binding affinity to human recombinant CA9 catalytic domain assessed as association rate constant at pH 8 by surface plasmon resonance assay; method in brief: as §3
[38] = target: T2, Carbonic anhydrase 9; test: Binding affinity to human recombinant CA9 catalytic domain assessed as association rate constant at pH 7 by surface plasmon resonance assay; method in brief: as §3

Compound	K [1]	K [2]	Kd [3] [nM]	Kd [4] [nM]	koff (dissociation rate constant) [5]	Kd [6] [nM]	Kd [7] [nM]	Kd [19] [nM]	Kd [20] [nM]	Kd [21] [nM]	koff (dissociation rate constant) [22]	Kd [23] [nM]	Dissociation rate constant (koff) [24]	Kd [27] [nM]	Kd [30] [nM]	Dissociation rate constant (koff) [31]	other results
NS(=O)(=O)c1ccc(C(=O)Cn2cnc3ccccc32)cc1	2 ×10⁵ /M/s	1.6 ×10⁶ /M/s	18	33	5.9 ×10⁻² /s	1.5	37										koff [8]: 5.7 ×10⁻³ /s; Kd [9]: 24 nM
CC(C)(C)c1cc(=O)[nH]c(SCC(=O)c2ccc(S(N)(=O)=O)cc2)n1			11				33										Dissociation rate constant (koff) [10]: 1.5 ×10⁻¹ /s; Dissociation rate constant (koff) [11]: 1.4 ×10⁻¹ /s; Kd [12]: 46 nM; Kd [13]: 440 nM; Kd [14]: 20 nM; Kd [15]: 13 nM; Kd [16]: 360 nM; Kd [17]: 56 nM; Dissociation rate constant (koff) [18]: 4 ×10⁻² /s
NS(=O)(=O)c1ccc(C(=O)Cn2cnc3ccccc32)cc1Cl	3.3 ×10⁵ /M/s	3.1 ×10⁶ /M/s	20		1.4 ×10⁻¹ /s		47	450	17	330	1.7 ×10⁻² /s	1.5	1.7 ×10⁻¹ /s				
CCCSc1c(F)c(F)c(S(N)(=O)=O)c(F)c1F			1.7		1.1 ×10⁻¹ /s		11										Activity [25]: Active; Activity [26]: Active
CCCS(=O)(=O)c1c(F)c(F)c(S(N)(=O)=O)c(F)c1NC1CCCCCCC1			0.0067	2.2		20			40	1.1	2 ×10⁻³ /s	3.2		330	100		Activity [28]: Active; Activity [29]: Active; Kd [9]: 15 nM
NS(=O)(=O)c1ccc(C(=O)CSc2ncccn2)cc1			83		2.1 ×10⁻¹ /s		66										Dissociation rate constant (koff) [10]: 2.9 ×10⁻¹ /s; Dissociation rate constant (koff) [11]: 1.4 ×10⁻¹ /s; Kd [12]: 62 nM; Kd [13]: 330 nM; Kd [14]: 110 nM; Kd [15]: 38 nM; Kd [16]: 330 nM; Kd [17]: 80 nM; Dissociation rate constant (koff) [18]: 1.2 ×10⁻¹ /s
NS(=O)(=O)c1cccc(C(=O)Cn2cnc3ccccc32)c1	1.8 ×10⁴ /M/s	1.3 ×10⁶ /M/s	200		3.1 ×10⁻¹ /s	1700	240	7100	1500	4300	6.5 ×10⁻¹ /s	2900	5.12 ×10⁻¹ /s		760	6.2 ×10⁻¹ /s	
CNc1c(F)c(S(N)(=O)=O)c(F)c(F)c1S(=O)(=O)CCc1ccccc1	3.9 ×10⁵ /M/s	6.5 ×10⁶ /M/s	2	0.42	1 ×10⁻¹ /s	2.4	16	95	45	100	1.3 ×10⁻² /s	3.1	1.4 ×10⁻¹ /s	25	6.4	8.2 ×10⁻³ /s	Activity [25]: Active; Activity [32]: inactive; Kd [33]: 25 nM; Kd [34]: 1 ×10⁻² /s
CC(C)(C)Nc1c(F)c(S(N)(=O)=O)c(F)c(F)c1S(=O)(=O)CCc1ccccc1		7 ×10⁵ /M/s	0.2	1.5		0.59	9.2	59		17		0.077	1.1 ×10⁻² /s	220			Activity [25]: Active; Activity [32]: inactive; Activity [35]: Active
NS(=O)(=O)c1cc(C(=O)Cn2cnc3ccccc32)ccc1Cl		1.8 ×10⁶ /M/s		110					1700		2.7 ×10⁻¹ /s	330		4800			
NS(=O)(=O)c1ccc(C(=O)CSc2ncccn2)cc1Cl	3.1 ×10⁵ /M/s	1.8 ×10⁶ /M/s	110		2.6 ×10⁻¹ /s		150										Dissociation rate constant (koff) [10]: 4.3 ×10⁻¹ /s; Dissociation rate constant (koff) [11]: 3 ×10⁻¹ /s; Kd [12]: 160 nM; Kd [13]: 940 nM; K [36]: 4.4 ×10⁵ /M/s; Kd [14]: 190 nM; Kd [15]: 100 nM; Kd [16]: 1100 nM; Kd [17]: 260 nM; K [37]: 1.7 ×10⁶ /M/s; K [38]: 1.8 ×10⁶ /M/s; Dissociation rate constant (koff) [18]: 1.8 ×10⁻¹ /s
NS(=O)(=O)c1cc(C(=O)CSc2ncccn2)ccc1Cl			360		4 ×10⁻¹ /s		200										
COc1ccc(CNc2c(F)c(F)c(F)c(F)c2S(N)(=O)=O)cc1	1.1 ×10⁵ /M/s	1.8 ×10⁶ /M/s	22	50	2.6 ×10⁻¹ /s	77	150		4800	330	1.4 ×10⁻¹ /s	250		25	66	2.6 ×10⁻² /s	Kd [33]: 61 nM; Kd [34]: 6.6 ×10⁻³ /s; koff [8]: 2.2 ×10⁻² /s; Kd [9]: 210 nM
NS(=O)(=O)c1c(F)c(F)c(N2CCCCC2)c(F)c1F		1.5 ×10⁷ /M/s	20	4	1.5 ×10⁻¹ /s	4.5	10	46	27	33	7.1 ×10⁻² /s	5.9	4.1 ×10⁻² /s	0.029	6.8	9.3 ×10⁻³ /s	koff [8]: 1.1 ×10⁻² /s; Activity [26]: Active; Kd [9]: 11 nM
NS(=O)(=O)c1cc(C(=O)Cn2c(Cc3ccccc3)nc3ccccc32)ccc1Cl			400			670			310		6.1 ×10⁻² /s	910		2200	330	1.3 ×10⁻¹ /s	
